This is an account of results in the RNAGym collection of RNA variant scans (doi:10.1038/s41586-018-0170-7).

The chains are these.
B1: tRNA (parent)
chain: GUUCCGUUGGCGUAAUGGUAACGCGUCUCCCUCCUAAGGAGAAGACUGCGGGUUCGAGUCCCGUACGGAACG

The variants in this series derive from B1. In words: yeast fitness, log relative to wild type (ln ratio); higher = fitter; tRNA-Arg(CCU), competitive growth, 37 C, 1 M NaCl. The essentials: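 Fitness is the natural log of a genotype's generation count divided by that of the wild type. A combinatorial library of tRNA-Arg(CCU) variants sat on a HIS3 centromeric plasmid in BY4742 lacking the chromosomal gene, from two independent transformations. Pools grew 4 generations in SC-HIS at 30 °C, then ~6.5 generations (~26.5 h) in SC-HIS 1M NaCl at 37 °C, with three outputs per input. Generations came from OD-scaled log2 output/input frequency, inverse-variance weighted across replicates, with variants counted by 125 bp paired-end Illumina sequencing.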
Consider G1A U2G G6U C27U A70U C71U, for which the “yeast fitness (ln)” value was -0.305.

Turning to G1A U2G G6A C46U A70U C71U, the “yeast fitness (ln)” value is -0.559.

As to G1A U2G G6U C27U C46U, the “yeast fitness (ln)” value was -0.217.

As for G1A U2G G6U C27U A43C C66A A70U, the “yeast fitness (ln)” value was -0.212.

In the case of G1A U2G G6U A43C C46U C66A A69G A70U, the “yeast fitness (ln)” value is -0.256.

Regarding G1A U2G G6U C27U A43C C66U A70U C71U, the “yeast fitness (ln)” value was -0.429.

In the case of G1A U2G G6A A43C A70U, the “yeast fitness (ln)” value is -0.216.

Take G1A U2G G6A A43C A70G: the “yeast fitness (ln)” value is -0.304.

G1A U2G G6U A69G C71U: the “yeast fitness (ln)” value is -0.224.

As to G1A U2G G6U A43C C46U C66U A70G, the “yeast fitness (ln)” value is -0.344.

Turning to G1A U2G G6U A43C C46U C66U A70U, the “yeast fitness (ln)” value was -0.275.

With G1A U2G G6U C27U A43C C46U A69G A70U C71U, the “yeast fitness (ln)” value was -0.41.

As to G1A U2G G6A C27U, the “yeast fitness (ln)” value is -0.0861.

As for G1A U2G G6A C46U A69G A70U C71U, the “yeast fitness (ln)” value is -0.259.

Regarding G1A U2G G6U A70U, the “yeast fitness (ln)” value is -0.166.

For the variant G1A U2G G6U A70G, the “yeast fitness (ln)” value was -0.235.

Consider G1A U2G G6A C27U A43C C66U A70U C71U, for which the “yeast fitness (ln)” value is -0.536.

Regarding G1A U2G G6U A43C C46U A69G A70G C71U, the “yeast fitness (ln)” value was -0.345.

Regarding G1A U2G G6U C27U A43C C46U A69G A70G C71U, the “yeast fitness (ln)” value is -0.446.

For the variant G1A U2G G6A C27U A43C C46U C66A A70G C71U, the “yeast fitness (ln)” value is -0.478.

G1A U2G G6U A43C C46U: the “yeast fitness (ln)” value was -0.117.

For G1A U2G G6A C27U A43C, the “yeast fitness (ln)” value is -0.235.

With G1A U2G G6A A43C C46U C71U, the “yeast fitness (ln)” value is -0.23.

Regarding G1A U2G G6U A43C C46U C66A A70G, the “yeast fitness (ln)” value is -0.178.

G1A U2G G6U A43C C46U C66A A70U: the “yeast fitness (ln)” value was -0.303.

As to G1A U2G G6U A43C C66U A70G C71U, the “yeast fitness (ln)” value was -0.419.

Turning to G1A U2G G6U A43C C46U C66A A70G C71U, the “yeast fitness (ln)” value was -0.153.

Take G1A U2G G6A C27U C46U C66U A69G A70U C71U: the “yeast fitness (ln)” value is -0.542.

With G1A U2G G6A C27U C46U C66U C71U, the “yeast fitness (ln)” value was -0.196.

Turning to G1A U2G G6U A43C C71U, the “yeast fitness (ln)” value is -0.307.

Consider G1A U2G G6A C27U C66U A70G, for which the “yeast fitness (ln)” value was -0.349.

For the variant G1A U2G G6A C27U C66U A70U, the “yeast fitness (ln)” value was -0.234.

For the variant G1A U2G G6A C27U A43C C66U A69G A70G, the “yeast fitness (ln)” value was -0.447.

On to G1A U2G G6A C27U A43C C66U A69G A70U, for which the “yeast fitness (ln)” value is -0.387.

Turning to G1A U2G G6A C27U A43C C46U C71U, the “yeast fitness (ln)” value was -0.42.

As to G1A U2G G6U A43C C66U A69G A70G C71U, the “yeast fitness (ln)” value was -0.368.

For G1A U2G G6U C27U A43C C46U, the “yeast fitness (ln)” value was -0.363.

Consider G1A U2G G6U A43C C46U A70U C71U, for which the “yeast fitness (ln)” value was -0.226.

Regarding G1A U2G G6A C27U C46U C66U, the “yeast fitness (ln)” value was -0.258.

Consider G1A U2G G6U C27U A43C A70G C71U, for which the “yeast fitness (ln)” value is -0.588.

Consider G1A U2G G6A C27U A69G A70G C71U, for which the “yeast fitness (ln)” value was -0.443.

Turning to G1A U2G G6U C27U A43C C46U C66A A70U C71U, the “yeast fitness (ln)” value was -0.626.

In the case of G1A U2G G6A C27U A43C C46U C66U A69G A70G, the “yeast fitness (ln)” value was -0.34.

For the variant G1A U2G G6A C27U A43C C46U C66U A69G A70U, the “yeast fitness (ln)” value was -0.436.

For G1A U2G G6A C27U A43C C46U C66U C71U, the “yeast fitness (ln)” value was -0.29.

In the case of G1A U2G G6A C46U C66U A70U C71U, the “yeast fitness (ln)” value is -0.00784.

Consider G1A U2G G6U A43C A69G A70G C71U, for which the “yeast fitness (ln)” value was -0.439.

As for G1A U2G G6U C27U A43C C46U C66U, the “yeast fitness (ln)” value was -0.434.

Consider G1A U2G G6U C27U A43C C46U C66A, for which the “yeast fitness (ln)” value was -0.25.

In the case of G1A U2G G6A C46U C66A A70U, the “yeast fitness (ln)” value is -0.189.

As to G1A U2G G6A C27U C46U A69G A70U C71U, the “yeast fitness (ln)” value is -0.379.

Take G1A U2G G6A A43C C71U: the “yeast fitness (ln)” value was -0.276.

With G1A U2G G6U C27U A43C C66A A69G A70G C71U, the “yeast fitness (ln)” value is -0.461.

For G1A U2G G6U A43C C46U C66U A69G A70U C71U, the “yeast fitness (ln)” value was -0.499.

In the case of G1A U2G G6U A43C A70U, the “yeast fitness (ln)” value is -0.257.

Turning to G1A U2G G6U A43C A70G, the “yeast fitness (ln)” value is -0.263.

G1A U2G G6A C27U A43C C46U C66A A70U: the “yeast fitness (ln)” value was -0.219.

For the variant G1A U2G G6U A69G A70U C71U, the “yeast fitness (ln)” value was -0.255.

As for G1A U2G G6U A69G A70G, the “yeast fitness (ln)” value was -0.183.

As for G1A U2G G6U A69G A70U, the “yeast fitness (ln)” value is -0.278.

Take G1A U2G G6U A43C A69G C71U: the “yeast fitness (ln)” value is -0.537.

On to G1A U2G G6A C27U C46U A69G C71U, for which the “yeast fitness (ln)” value is -0.269.

Take G1A U2G G6A A43C C46U A70U C71U: the “yeast fitness (ln)” value is -0.14.

Consider G1A U2G G6U A69G A70G C71U, for which the “yeast fitness (ln)” value was -0.427.

Consider G1A U2G G6A C46U C66U, for which the “yeast fitness (ln)” value was -0.13.

As to G1A U2G G6A C46U A69G A70G C71U, the “yeast fitness (ln)” value was -0.162.

For the variant G1A U2G G6U C27U A43C C66U A69G A70U, the “yeast fitness (ln)” value was -0.611.

Take G1A U2G G6U C27U A43C C66U A69G A70G: the “yeast fitness (ln)” value was -0.337.

As for G1A U2G G6U C27U A43C C66U A70G, the “yeast fitness (ln)” value is -0.4.

Take G1A U2G G6U C27U A43C C66U A70U: the “yeast fitness (ln)” value was -0.47.

Take G1A U2G G6A C27U C46U C66U A70G C71U: the “yeast fitness (ln)” value is -0.243.

As for G1A U2G G6U A43C C66A A70G C71U, the “yeast fitness (ln)” value is -0.301.

As to G1A U2G G6A C27U C71U, the “yeast fitness (ln)” value was -0.263.

Take G1A U2G G6A C46U C66U C71U: the “yeast fitness (ln)” value was -0.301.

Take G1A U2G G6U C27U A43C C66U A69G A70G C71U: the “yeast fitness (ln)” value was -0.491.

In the case of G1A U2G G6U A43C C46U C66U A70U C71U, the “yeast fitness (ln)” value is -0.399.

Take G1A U2G G6A C66U A70U: the “yeast fitness (ln)” value is -0.319.

G1A U2G G6A C66U A70G: the “yeast fitness (ln)” value is -0.142.

Turning to G1A U2G G6A C27U A43C C46U A69G A70U C71U, the “yeast fitness (ln)” value is -0.443.

On to G1A U2G G6A C66A A69G A70G C71U, for which the “yeast fitness (ln)” value is -0.257.

For the variant G1A U2G G6A A43C C46U C66U A70U, the “yeast fitness (ln)” value was -0.306.

Consider G1A U2G G6A A43C C46U C66U A70G, for which the “yeast fitness (ln)” value is -0.181.

As to G1A U2G G6U C27U A70U, the “yeast fitness (ln)” value is -0.265.

For G1A U2G G6U C27U A70G, the “yeast fitness (ln)” value was -0.274.
